The list is not random: actives were taken first. Their share in the collection is about 1.9%.
MsrA inh = inhibitors of bovine MsrA. purified bovine MsrA, absorbance read-out. inhibition, % at 15.5 µM. 360,000 tested, 0.75% active. AID 651718; in the data active means inhibition above about 4.5%;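 further: 0% = vehicle wells with enzyme and 100% = reference inhibitor wells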
bovine MsrA act = activates bovine MsrA enzyme. purified bovine MsrA, absorbance read-out. activation, % at 10.6 µM. 360,000 tested, 0.3% active; in the data active means activation above about 7.5%;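 further: 0% = vehicle and 100% = reference activator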
UCH37 inh = blocks the human deubiquitinase UCH37 | Q9Y5K5 | purified proteasome/UCH37, Ub-AMC cleavage fluorescence | inhibition, % (no concentration beside the values) | 330,000 tested, 0.33% active;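 active means mean inhibition over replicate wells above about 20%, limit read from the data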;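 further: 0% = compound-free wells with enzyme and 100% = wells lacking proteasome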
Target sequence (Q9Y5K5 whole entry, looked up): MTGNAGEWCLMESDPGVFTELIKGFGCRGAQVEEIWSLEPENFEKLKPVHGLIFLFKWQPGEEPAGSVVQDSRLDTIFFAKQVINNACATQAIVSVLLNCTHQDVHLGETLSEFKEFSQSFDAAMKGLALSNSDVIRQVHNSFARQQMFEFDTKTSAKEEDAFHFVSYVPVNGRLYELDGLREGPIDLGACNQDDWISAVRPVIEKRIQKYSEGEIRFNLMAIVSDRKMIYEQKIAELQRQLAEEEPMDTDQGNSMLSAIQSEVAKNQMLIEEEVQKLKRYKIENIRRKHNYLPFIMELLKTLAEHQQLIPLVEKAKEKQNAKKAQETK
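Material: human UCH37 enzyme supplied as purified proteasome complex. Measure: % inhibition of Ub-AMC cleavage fluorescence. Medium: pH 7.4 Tris-HCl (50 mM) with ovalbumin, ATP-MgCl2, DTT. Times: 30 min preincubation with enzyme, 25 min cleavage at room temperature. Detection: AMC fluorescence intensity at 355/460 nm.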
N-glyco inh = N-linked glycosylation inhibition | reporter increase, % at 12.5 µM | D54 ERlucT glycosylation luciferase reporter, 24 h; percent of 100 nM tunicamycin response | 360,000 tested, 0.23% active | AID 588692;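 active means mean luciferase reporter signal, scaled so untreated is 0 and the glycosylation-blocking control 100, at or above a set limit in every replicate; inconclusive means mean reaches the limit but not every replicate does; inactive means mean below the limit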;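 further: luciferase carries N-glycosylation sites so blocking glycosylation raises the light; 0% = median of neutral control wells and 100% = median of 100 nM tunicamycin wells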
aDG glyco act = increases alpha dystroglycan glycosylation. 360,000 tested, 0.22% active. activation, % at 10 µM. Pro5-aDG cells, alpha-DG glycosylation AlphaScreen (IIH6); 0% Pro5, 100% B10-LARGE cell signal;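 active means activation of at least 8% versus controls, or a plate z-score of at least 8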;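 further: Pro5 are CHO cells carrying HIG-tagged alpha-DG that lacks glycosylation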
Vif inh = inhibitors of HIV Vif | inhibition, % at 7.49 µM | 340,000 tested, 0.35% active | HEK293T cells, Vif self-association by quenched fluorescence, imaging, 24 h; in the data active means inhibition above about 50%, passing the limit was not always enough; inconclusive means no clear call, values can overlap the other calls; inactive means below about 31%
UCH37 confirm = confirmation of human UCH37 deubiquitinating enzyme inhibitors; AID 624100; inhibition, % at 20 µM; 480 tested, 27% active; shares compounds with UCH37 inh; Proteasome-bound UCH37, Ub-AMC cleavage fluorescence;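 active means average inhibition over replicates above about 50%, so the earlier screening hit is confirmed, limit read from the data; inactive means the rest, counted as false positives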;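 further: based on cleavage rate fitted by regression over a 30 min kinetic read; 0% = proteasome plus Ub-AMC and 100% = Ub-AMC without proteasome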
Starred values were filed as active, the others as inactive; u = inconclusive; x = not tested or not shown.

SMILES	MsrA inh	bovine MsrA act	UCH37 inh	N-glyco inh	aDG glyco act	Vif inh	others
COc1ccc(OC)c(N2C(=O)/C(=C/c3ccco3)C(=O)NC2=S)c1	x	x	52*	x	x	x
COC(=O)C1C(O)C(C)C(O)C(C)C=CC=C(C)C(=O)Nc2c(C)c(OC(C)=O)c3c(c2O)C(=O)C(C)=C2OCOC(=C23)C(C)=CC(C)(O)C(O)C(C)C1O (configuration not stated)	x	x	16	x	x	x
C/C(=N\N1CCCCCC1)c1c(O)n(-c2ccc(Cl)cc2)c(=O)[nH]c1=O	0	-9	5	-3	0	8
CNC(=S)NN=C1C2CN3CCN(C2)CC1(c1ccccc1)C3	x	x	3	x	x	x
FC(F)(F)C(=NP(=S)(N1CCOCC1)N1CCOCC1)N1CCOCC1	x	x	-2	x	x	x
CCS(=O)(=O)Nc1cccc(C(=C2CCCCC2)c2cnc[nH]2)c1	2	-1	4	11	0	69*
CNC(=O)ON=Cc1nn(C(=O)C(C)(C)C)cc1Br	x	x	3	x	x	x
c1ccc2c(c1)Sc1ccccc1N2CC1CN2CCC1CC2 (configuration not stated)	-1	-1	-3	-1	0	53*
CC12CC[C@H]3[C@@H](CCC4(O)C[C@H](O)CCC34C=NNC(=O)c3ccc(O)cc3)C1(O)CCC2C1=CC(=O)OC1 (some centres not stated)	x	x	0	x	x	x
CC(=O)OC1CCC2(C=NO)C(=CCC3C4CCC(=O)C4(C)CCC32)C1 (configuration not stated)	x	x	1	x	x	x
O=c1c2ccccc2nc(-c2ccccc2)n1-n1cccc1	0	4	24*	-1	0	-23
O=C1C(=O)c2ccccc2-c2ccccc21	0	49*	87*	-23	0	3	UCH37 confirm=101*
O=C(Cn1ncc2c([nH]c3ccccc32)c1=O)NCCCN1CCN(c2ccccc2)CC1	0	-1	7	-1	0	-1
C#C[C@@]1(O)CCC2C3CCC4=CC(=NOCC(=O)NC(C(=O)NC(CC(C)C)C(=O)O)C(C)C)CC[C@]4(C)C3CC[C@@]21C (some centres not stated)	x	x	1	x	x	x
COC(=O)C1=C(c2cc3ccccc3o2)C[C@@H]2CC[C@H]1N2C(=O)N1CCOCC1	0	-4	27*	36*	0	4
CCOc1cc(C=C2C(=O)NC(=O)NC2=O)ccc1OS(=O)(=O)c1ccccc1	x	-3	20*	-2	0	-4
O=c1[nH]c(O)c(N=Nc2cc([N+](=O)[O-])ccc2O)c(=O)[nH]1	3	-4	23*	-1	0	6
ON=C1/C(=C\c2ccccc2)N2CCC1CC2	x	x	3	x	x	x
CC(=O)c1ccc2c(c1)C1C(Cl)C(Sc3ccccc3[N+](=O)[O-])CC1C(c1ccccc1)N2 (configuration not stated)	0	-11	3	x	0	x
O=C(O)CC1OCC=C2CN3CCC45C6=CC(=O)C(=O)C([N+](=O)[O-])=C6NC4C1C2CC35 (configuration not stated)	x	4	97*	-7	0	8	UCH37 confirm=97*
Cn1c(O)c(C(=O)c2ccccc2)c(=O)n(C)c1=O	0	0	42*	-1	0	-28	UCH37 confirm=7
CCOc1ccc(C=C2C(=O)NC(=S)NC2=O)cc1OCC	0	-10	2	1	0	-2
O=c1[nH]c(=O)n(CCc2ccc(F)cc2)c(O)c1C=NCCCn1ccnc1	0	-5	26*	-1	0	-3
COC(=O)C1=C(c2cccc(C#N)c2)C[C@@H]2CC[C@H]1N2C(=O)NCCOc1ccccc1Cl	-1	-1	46*	2	0	-3	UCH37 confirm=7
O=[N+]([O-])c1ccc(N(CCO)CCO)c2c1no[n+]2[O-]	1	0	x	-3	0	61*
SMILES	MsrA inh	bovine MsrA act	UCH37 inh	N-glyco inh	aDG glyco act	Vif inh	others
Cc1cc(N(CCCl)CCCl)ccc1C=NNC(=O)c1ccco1	x	x	-63	x	x	x
O=[N+]([O-])c1ccc(N2CCCC2)cc1NN=C1CN2CCC1CC2	x	x	22*	x	x	x
O=C1NC(=O)N(Cc2ccco2)C(=O)/C1=C/C=C/c1ccco1	1	-3	1	36*	0	8
CN1CCN(c2ccc([N+](=O)[O-])c3no[n+]([O-])c23)CC1	1	2	42*	-19	0	-1	UCH37 confirm=29
CNC(=O)ON=C(C)Cc1nnn(-c2cc(C)on2)n1	x	x	1	x	x	x
COc1cc(C2c3cc4c(c(O)c3CC3COC(=O)C32)OCO4)cc(OC)c1OC (configuration not stated)	0	-6	x	6	0	7
Cc1ccc2c(c1)CC1(CN2C)C(=O)NC(=O)N(CCC2=CCCCC2)C1=O (configuration not stated)	1	-4	35*	0	0	-2	UCH37 confirm=20
CCCCn1c(O)c(/C=N/N2CCCCC2c2cccnc2)c(=O)[nH]c1=S (configuration not stated)	1	-4	3	1	0	5
C/C(=N\NC(=O)c1ccccc1Cl)c1c(O)n(C2CCCCC2)c(=O)[nH]c1=O	4	-6	14	2	0	9
COc1nc(NC(C)C)nc(NC(C)C)n1	-1	3	30*	3	0	-6
NC(=NN=Cc1ccc(-c2ccc(O)c(C(=O)O)c2)o1)N[N+](=O)[O-]	x	x	22*	x	x	x
Cc1cccc(-n2c(O)c(/C=N/Nc3nc4c(c(=O)n(C)c(=O)n4C)n3C)c(=O)[nH]c2=S)c1	1	-3	27*	2	0	-2	UCH37 confirm=22
COc1ccc(N2C(=O)/C(=C/c3ccc(C)o3)C(=O)NC2=S)cc1	0	-2	1	1	0	9
CN1C(=O)C(=Cc2sc(=O)n(-c3ccccc3)c2N(C)C)C(=O)N(C)C1=O	0	-4	7	29*	0	11
CC(C)(C)N1C(=O)NC(=O)/C(=C\c2ccc3c(c2)CCN3CCCCl)C1=O	1	-9	64*	-1	0	2	UCH37 confirm=1
NC(=N[N+](=O)[O-])N1CCN(C(=O)c2ccccc2)CC1	x	x	3	x	x	x
COc1ccc(-c2cc(-c3ccccc3)[n+](C)c(-c3ccccc3)c2)cc1	4.8*	-4	-20	7	0	-24
OCCN(CC#CC(O)(c1ccccc1)C1CCCC1)CCO (configuration not stated)	0	1	32*	0	0	18
CN1/C(=C\C=C2C(=O)NC(=O)NC2=O)C(C)(C)c2ccccc21	-1	-3	39*	2	0	-1	UCH37 confirm=6
CCn1c(=O)cc(OCC(=O)N2CCN(Cc3ccc4c(c3)OCO4)CC2)c2ccccc21	2	-2	0	5	0	67*
NC(=NN=Cc1ccc(O)cc1O)N[N+](=O)[O-]	x	x	18	x	x	x
C=C(C)C(Cc1c(OC)ccc(C(=O)/C=C/c2ccc(O)cc2)c1O)OO (configuration not stated)	1	-3	49*	12	-1	-29	UCH37 confirm=19
O=C1NC(=O)C(Nc2ccc(Cl)c(Cl)c2)C(=O)N1	3	1	59*	1	0	27	UCH37 confirm=-2

Screens deposited in PubChem by several laboratories.
